The source made the active and inactive calls. No cut-off for these calls is given here.
Columns and labels:
T47D [1] = assay: Inhibition of PR-A gene expression in human T47D cells at 25 nM by syber green assay in presence of 10 nM estradiol; assay type: functional, cell-based
T47D [2] = assay: Inhibition of PR-A mRNA gene expression in human T47D cells at 100 nM by syber green assay; assay type: functional
Outline: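 T47D cells plated at 80,000/well without antibiotics two days before Oligofectamine transfection with agRNA duplex (25 or 100 nM final); medium changed at 24 h, harvest day 5 unless stated otherwise. TRIzol total RNA; PR mRNA by real-time PCR with SYBR Green: 50 °C 2 min, 95 °C 10 min, 40 cycles 95 °C 15 s/60 °C 1 min.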

T47D [3] = assay: Inhibition of PR-B mRNA gene expression in human T47D cells at 100 nM by syber green assay; assay type: functional
Outline: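 T47D cells in RPMI-1640 with 10% FBS, NEAA, insulin, 37 °C, 5% CO2. Plated two days before transfection without antibiotics. Oligofectamine-mediated duplex RNA transfection at 100 nM final, medium changed at 24 h, harvest five days post-transfection. Total RNA extracted with TRIzol. hPR mRNA quantified by SYBR Green qPCR: 50 °C 2 min, 95 °C 10 min, then 40 cycles of 95 °C 15 s / 60 °C 1 min.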

T47D [4] = assay: Inhibition of cyclooxygenase-2 expression in human T47D cells at 25 nM by syber green assay; assay type: functional, cell-based
T47D [5] = assay: Inhibition of PR-B gene expression in human T47D cells at 25 nM by syber green assay in presence of 10 nM estradiol; assay type: functional, cell-based
T47D [6] = assay: Inhibition of major vault protein expression in human T47D cells at 100 nM by syber green assay; assay type: functional, cell-based
T47D [7] = assay: Inhibition of androgen receptor expression in human T47D cells after 12 days at 100 nM by syber green assay; assay type: functional, cell-based
Outline: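 AR expression in T47D cells, grown in RPMI-1640 with 10% FBS, NEAA and insulin. Plated antibiotic-free two days before Oligofectamine transfection with 100 nM duplex RNA; medium replaced after 24 h. TRIzol total RNA. SYBR Green real-time PCR: 50 °C 2 min, 95 °C 10 min, 40 cycles of 95 °C 15 s and 60 °C 1 min.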

Compound	inhibition (T47D [1])	inhibition at 0.1 µM (T47D [2])	inhibition at 0.1 µM (T47D [3])	inhibition (T47D [4])	inhibition (T47D [5])	inhibition (T47D [6])	inhibition (T47D [7])
Cc1cn(CC(=O)N(CCNC(=O)CN(CCNC(=O)CN(CCNC(=O)CN(CCNC(=O)CN(CCNC(=O)CN(CCNC(=O)CN(CCNC(=O)CN(CCNC(=O)CN(CCNC(=O)CN(CCNC(=O)CN(CCNC(=O)CN(CCNC(=O)CN(CCNC(=O)CN(CCNC(=O)CN(CCNC(=O)CN(CCNC(=O)CN(CCNC(=O)CN(CCNC(=O)CN(CCNC(=O)CN(CCNC(=O)CN)C(=O)Cn2ccc(=O)[nH]c2=O)C(=O)Cn2ccc(N)nc2=O)C(=O)Cn2cnc3c(=O)[nH]c(N)nc32)C(=O)Cn2cnc3c(=O)[nH]c(N)nc32)C(=O)Cn2ccc(=O)[nH]c2=O)C(=O)Cn2ccc(=O)[nH]c2=O)C(=O)Cn2cnc3c(N)ncnc32)C(=O)Cn2cnc3c(=O)[nH]c(N)nc32)C(=O)Cn2ccc(N)nc2=O)C(=O)Cn2cnc3c(=O)[nH]c(N)nc32)C(=O)Cn2cnc3c(N)ncnc32)C(=O)Cn2ccc(N)nc2=O)C(=O)Cn2ccc(N)nc2=O)C(=O)Cn2cnc3c(N)ncnc32)C(=O)Cn2cnc3c(N)ncnc32)C(=O)Cn2ccc(=O)[nH]c2=O)C(=O)Cn2ccc(=O)[nH]c2=O)C(=O)Cn2cnc3c(N)ncnc32)C(=O)Cn2ccc(=O)[nH]c2=O)CC(=O)NCCN(CC(=O)NCC(=O)O)C(=O)Cn2cc(C)c(=O)[nH]c2=O)c(=O)[nH]c1=O	Active	71%	71%	Active			
Cc1cn(CC(=O)N(CCNC(=O)CN(CCNC(=O)CN(CCNC(=O)CN(CCNC(=O)CN(CCNC(=O)CN(CCNC(=O)CN(CCNC(=O)CN(CCNC(=O)CN(CCNC(=O)CN(CCNC(=O)CN(CCNC(=O)CN(CCNC(=O)CN(CCNC(=O)CN(CCNC(=O)CN(CCNC(=O)CN(CCNC(=O)CN(CCNC(=O)CN(CCNC(=O)CN(CCNC(=O)CN(CCNC(=O)CN)C(=O)Cn2cnc3c(N)ncnc32)C(=O)Cn2cnc3c(=O)[nH]c(N)nc32)C(=O)Cn2cnc3c(=O)[nH]c(N)nc32)C(=O)Cn2ccc(N)nc2=O)C(=O)Cn2cnc3c(N)ncnc32)C(=O)Cn2cnc3c(=O)[nH]c(N)nc32)C(=O)Cn2cnc3c(=O)[nH]c(N)nc32)C(=O)Cn2cnc3c(=O)[nH]c(N)nc32)C(=O)Cn2ccc(=O)[nH]c2=O)C(=O)Cn2cnc3c(=O)[nH]c(N)nc32)C(=O)Cn2cnc3c(N)ncnc32)C(=O)Cn2cnc3c(=O)[nH]c(N)nc32)C(=O)Cn2cnc3c(N)ncnc32)C(=O)Cn2cnc3c(=O)[nH]c(N)nc32)C(=O)Cn2ccc(=O)[nH]c2=O)C(=O)Cn2ccc(=O)[nH]c2=O)C(=O)Cn2ccc(N)nc2=O)C(=O)Cn2ccc(N)nc2=O)C(=O)Cn2ccc(N)nc2=O)CC(=O)NCCN(CC(=O)NCC(=O)O)C(=O)Cn2cc(C)c(=O)[nH]c2=O)c(=O)[nH]c1=O	Active	81%	81%		Active	Active	
Cc1cn(CC(=O)N(CCNC(=O)CN(CCNC(=O)CN(CCNC(=O)CN(CCNC(=O)CN(CCNC(=O)CN(CCNC(=O)CN(CCNC(=O)CN(CCNC(=O)CN(CCNC(=O)CN(CCNC(=O)CN(CCNC(=O)CN(CCNC(=O)CN(CCNC(=O)CN(CCNC(=O)CN(CCNC(=O)CN(CCNC(=O)CN(CCNC(=O)CN(CCNC(=O)CN(CCNC(=O)CN(CCNC(=O)CN)C(=O)Cn2cnc3c(=O)[nH]c(N)nc32)C(=O)Cn2cnc3c(=O)[nH]c(N)nc32)C(=O)Cn2cnc3c(=O)[nH]c(N)nc32)C(=O)Cn2cnc3c(=O)[nH]c(N)nc32)C(=O)Cn2ccc(N)nc2=O)C(=O)Cn2cnc3c(=O)[nH]c(N)nc32)C(=O)Cn2ccc(N)nc2=O)C(=O)Cn2ccc(=O)[nH]c2=O)C(=O)Cn2cnc3c(=O)[nH]c(N)nc32)C(=O)Cn2cnc3c(=O)[nH]c(N)nc32)C(=O)Cn2cnc3c(=O)[nH]c(N)nc32)C(=O)Cn2cnc3c(N)ncnc32)C(=O)Cn2cnc3c(=O)[nH]c(N)nc32)C(=O)Cn2cnc3c(=O)[nH]c(N)nc32)C(=O)Cn2ccc(=O)[nH]c2=O)C(=O)Cn2cnc3c(=O)[nH]c(N)nc32)C(=O)Cn2cnc3c(=O)[nH]c(N)nc32)C(=O)Cn2cnc3c(N)ncnc32)C(=O)Cn2cnc3c(=O)[nH]c(N)nc32)CC(=O)NCCN(CC(=O)NCC(=O)O)C(=O)Cn2cc(C)c(=O)[nH]c2=O)c(=O)[nH]c1=O	Active	39%	39%		Active		Active
Cc1cn(CC(=O)N(CCNC(=O)CN(CCNC(=O)CN(CCNC(=O)CN(CCNC(=O)CN(CCNC(=O)CN(CCNC(=O)CN(CCNC(=O)CN(CCNC(=O)CN(CCNC(=O)CN(CCNC(=O)CN(CCNC(=O)CN(CCNC(=O)CN(CCNC(=O)CN(CCNC(=O)CN(CCNC(=O)CN(CCNC(=O)CN(CCNC(=O)CN(CCNC(=O)CN(CCNC(=O)CN(CCNC(=O)CN)C(=O)Cn2ccc(=O)[nH]c2=O)C(=O)Cn2ccc(N)nc2=O)C(=O)Cn2ccc(N)nc2=O)C(=O)Cn2cnc3c(N)ncnc32)C(=O)Cn2ccc(N)nc2=O)C(=O)Cn2ccc(N)nc2=O)C(=O)Cn2ccc(=O)[nH]c2=O)C(=O)Cn2ccc(N)nc2=O)C(=O)Cn2ccc(N)nc2=O)C(=O)Cn2ccc(N)nc2=O)C(=O)Cn2cnc3c(N)ncnc32)C(=O)Cn2cnc3c(=O)[nH]c(N)nc32)C(=O)Cn2ccc(N)nc2=O)C(=O)Cn2cnc3c(=O)[nH]c(N)nc32)C(=O)Cn2ccc(N)nc2=O)C(=O)Cn2ccc(N)nc2=O)C(=O)Cn2ccc(N)nc2=O)C(=O)Cn2ccc(N)nc2=O)C(=O)Cn2ccc(N)nc2=O)CC(=O)NCCN(CC(=O)NCC(=O)O)C(=O)Cn2cc(C)c(=O)[nH]c2=O)c(=O)[nH]c1=O	Active	34%	34%		Active		Active
Cc1cn(CC(=O)N(CCNC(=O)CN(CCNC(=O)CN(CCNC(=O)CN(CCNC(=O)CN(CCNC(=O)CN(CCNC(=O)CN(CCNC(=O)CN(CCNC(=O)CN(CCNC(=O)CN(CCNC(=O)CN(CCNC(=O)CN(CCNC(=O)CN(CCNC(=O)CN(CCNC(=O)CN(CCNC(=O)CN(CCNC(=O)CN(CCNC(=O)CN(CCNC(=O)CN(CCNC(=O)CN(CCNC(=O)CN)C(=O)Cn2ccc(=O)[nH]c2=O)C(=O)Cn2ccc(=O)[nH]c2=O)C(=O)Cn2cnc3c(N)ncnc32)C(=O)Cn2cnc3c(=O)[nH]c(N)nc32)C(=O)Cn2ccc(N)nc2=O)C(=O)Cn2cnc3c(=O)[nH]c(N)nc32)C(=O)Cn2cnc3c(N)ncnc32)C(=O)Cn2ccc(N)nc2=O)C(=O)Cn2ccc(N)nc2=O)C(=O)Cn2cnc3c(N)ncnc32)C(=O)Cn2cnc3c(N)ncnc32)C(=O)Cn2ccc(=O)[nH]c2=O)C(=O)Cn2ccc(=O)[nH]c2=O)C(=O)Cn2cnc3c(=O)[nH]c(N)nc32)C(=O)Cn2ccc(=O)[nH]c2=O)C(=O)Cn2ccc(N)nc2=O)C(=O)Cn2cnc3c(N)ncnc32)C(=O)Cn2ccc(=O)[nH]c2=O)C(=O)Cn2cnc3c(N)ncnc32)CC(=O)NCCN(CC(=O)NCC(=O)O)C(=O)Cn2cc(C)c(=O)[nH]c2=O)c(=O)[nH]c1=O	Active	81%	81%	Active			
Cc1cn(CC(=O)N(CCNC(=O)CN(CCNC(=O)CN(CCNC(=O)CN(CCNC(=O)CN(CCNC(=O)CN(CCNC(=O)CN(CCNC(=O)CN(CCNC(=O)CN(CCNC(=O)CN(CCNC(=O)CN(CCNC(=O)CN(CCNC(=O)CN(CCNC(=O)CN(CCNC(=O)CN(CCNC(=O)CN(CCNC(=O)CN(CCNC(=O)CN(CCNC(=O)CN(CCNC(=O)CN(CCNC(=O)CN)C(=O)Cn2ccc(=O)[nH]c2=O)C(=O)Cn2ccc(N)nc2=O)C(=O)Cn2ccc(=O)[nH]c2=O)C(=O)Cn2ccc(N)nc2=O)C(=O)Cn2ccc(N)nc2=O)C(=O)Cn2cnc3c(N)ncnc32)C(=O)Cn2ccc(N)nc2=O)C(=O)Cn2ccc(N)nc2=O)C(=O)Cn2ccc(=O)[nH]c2=O)C(=O)Cn2ccc(N)nc2=O)C(=O)Cn2ccc(N)nc2=O)C(=O)Cn2ccc(N)nc2=O)C(=O)Cn2cnc3c(N)ncnc32)C(=O)Cn2cnc3c(=O)[nH]c(N)nc32)C(=O)Cn2ccc(N)nc2=O)C(=O)Cn2cnc3c(=O)[nH]c(N)nc32)C(=O)Cn2ccc(N)nc2=O)C(=O)Cn2ccc(N)nc2=O)C(=O)Cn2ccc(N)nc2=O)CC(=O)NCCN(CC(=O)NCC(=O)O)C(=O)Cn2cc(C)c(=O)[nH]c2=O)c(=O)[nH]c1=O	Active	< 20%	< 20%		Active		Active
